ChEMBL document CHEMBL1123757, “Selective thromboxane synthetase inhibitors and antihypertensive agents. New derivatives of 4-hydrazino-5H-pyridazino[4,5-b]indole, 4-hydrazinopyridazino[4,5-a]indole, and related compounds” (J Med Chem, 1987)

Tests used:
[1] = test system: Rattus norvegicus; test: Antihypertensive activity in spontaneously hypertensive rats (SHR) measured by percentage fall in cardiac rhythm (CR) at 25 mg/kg administered intraperitoneally at 3 h;No significance; type: functional, organism-based; design: dose 25 mg/kg; conditions: Heart
How it was run: (§1)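 Conscious SHR (Okamoto strain), 8 weeks old, male and female, 300–350 g, systolic BP ≥190 mmHg, CR 400–650 beats/min. Given ip or po at 2.5 mL/kg in normal saline or saline with 0.2% (carboxymethyl)cellulose and 1.0% Tween 80. Tail AP and CR recorded by mechanical transduction at 1, 3, 5 and 24 h, five animals per dose. Effect expressed as % fall versus control.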

[2] = test system: Rattus norvegicus; test: Antihypertensive activity in spontaneously hypertensive rats (SHR) measured by percentage fall in arterial pressure (AP) at 25 mg/kg administered intraperitoneally at 24 h;No significance; type: functional, organism-based; design: dose 25 mg/kg; conditions: Artery
How it was run: (§2)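 Unanesthetized Okamoto-strain SHR, male and female, 8 weeks old, 300–350 g, systolic pressure ≥190 mmHg, heart rate 400–650 beats/min; five animals per dose. Given ip at 2.5 mL/kg, dissolved or suspended in normal saline or saline with 0.2% (carboxymethyl)cellulose and 1.0% Tween 80. Tail AP and CR recorded by mechanical transduction at set times; reported as percentage fall from control.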

[3] = test system: Rattus norvegicus; test: Antihypertensive activity in spontaneously hypertensive rats (SHR) measured by percentage fall in cardiac rhythm (CR) at 25 mg/kg administered intraperitoneally at 5 h;No significance; type: functional, organism-based; design: dose 25 mg/kg; conditions: Heart; how it was run: as §1
[4] = test system: Rattus norvegicus; test: Antihypertensive activity in spontaneously hypertensive rats (SHR) measured by percentage fall in cardiac rhythm (CR) at 25 mg/kg administered intraperitoneally at 1 h; type: functional, Heart; conditions: route intraperitoneal; how it was run: as §2
[5] = species: Homo sapiens; test: In vitro inhibition of platelet aggregation induced by AA (PRP incubated for 60 minutes at 37 degree C) at 10e-5 M;NS means no significance; type: functional
How it was run: (§3)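 Human venous blood anticoagulated with 3.8% sodium citrate (1:9). PRP from centrifugation at 800 rpm for 10 min at room temperature. Count adjusted with PPP to […]. Compound in saline with 10% ethylene glycol is added to PRP and incubated at 37 °C before the agonist. Agonists: ADP 2×10^-5 M, AA 0.6 mM, PGH2 2.8 μM, adrenaline 0.6 μM. Born absorbance aggregometry; n = 5.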

[6] = test system: Rattus norvegicus; test: Antihypertensive activity in spontaneously hypertensive rats (SHR) measured by percentage fall in arterial pressure (AP) at 25 mg/kg administered intraperitoneally at 5 h;No significance; type: functional, organism-based; design: dose 25 mg/kg; conditions: Artery; how it was run: as §2
[7] = test system: Rattus norvegicus; test: Antihypertensive activity in spontaneously hypertensive rats (SHR) measured by percentage fall in arterial pressure (AP) at 25 mg/kg administered intraperitoneally at 1 h;No significance; type: functional, organism-based; design: dose 25 mg/kg; conditions: Artery; how it was run: as §2
[8] = species: Homo sapiens; test: In vitro inhibition of platelet aggregation induced by ADP-II (PRP incubated for 5 minutes at 37 degree C) at 10e-5 M;No significance; type: functional; how it was run: as §3
[9] = test system: Rattus norvegicus; test: Antihypertensive activity in spontaneously hypertensive rats (SHR) measured by percentage fall in cardiac rhythm (CR) at 25 mg/kg administered intraperitoneally at 24 h;No significance; type: functional, organism-based; design: dose 25 mg/kg; conditions: Heart; how it was run: as §2
[10] = species: Homo sapiens; test: In vitro inhibition of platelet aggregation induced by […] (PRP incubated for 5 minutes at 37 degree C) at 10e-5 M;NS means no significance; type: functional
[11] = test system: Rattus norvegicus; test: Antihypertensive activity in spontaneously hypertensive rats (SHR) measured by percentage fall in arterial pressure (AP) at 25 mg/kg administered intraperitoneally at 3 h;No significance; type: functional, organism-based; design: dose 25 mg/kg; conditions: Artery; how it was run: as §2
[12] = species: Homo sapiens; test: In vitro inhibition of platelet aggregation induced by ADP-II (PRP incubated for 60 minutes at 37 degree C) at 10e-5 M; type: functional; conditions: 1 h; how it was run: as §3
[13] = test system: Rattus norvegicus; test: Antihypertensive activity in spontaneously hypertensive rats (SHR) measured by percentage fall in arterial pressure (AP) at 1 mg/kg administered intraperitoneally at 5 h; No significance; type: functional, organism-based; design: dose 1 mg/kg; conditions: Artery; how it was run: as §2
[14] = test system: Rattus norvegicus; test: Antihypertensive activity in spontaneously hypertensive rats (SHR) measured by percentage fall in arterial pressure (AP) at 5 mg/kg administered perorally at 5 h; No significance; type: functional, organism-based; design: dose 5 mg/kg; conditions: Artery
How it was run: (§4)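 Oral dosing at 2.5 mL/kg to unanesthetized male and female Okamoto-strain SHR (8 weeks old, 300–350 g, systolic pressure ≥190 mmHg, heart rate 400–650 beats/min), five per dose. Vehicle was normal saline or saline with 0.2% (carboxymethyl)cellulose and 1.0% Tween 80. AP measured on the tail by mechanical transduction at set times; expressed as percentage fall from control.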

[15] = test system: Rattus norvegicus; test: Antihypertensive activity in spontaneously hypertensive rats (SHR) measured by percentage fall in cardiac rhythm (CR) at 25 mg/kg administered perorally at 3 h;No significance; type: functional, organism-based; design: dose 25 mg/kg; conditions: Heart; how it was run: as §1
[16] = test system: Rattus norvegicus; test: Percent fall in systolic blood pressure, directly measured on carotid (iv on the jugular vein) of spontaneously hypertensive rats at 1 mg/kg after 180 minutes; No significance; type: functional, organism-based; design: dose 1 mg/kg; conditions: Artery
How it was run: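 Anesthetized (sodium pentobarbital, 70 mg/kg) male and female Okamoto SHR, 8 weeks old, 300–350 g. Given iv into the jugular vein in normal saline. Arterial pressure and cardiac rhythm are recorded directly from the carotid by polygraph at set times after dosing. Each is expressed as percent change from the pre-dose control value.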

[17] = test system: Rattus norvegicus; test: Antihypertensive activity in spontaneously hypertensive rats (SHR) measured by percentage fall in cardiac rhythm (CR) at 5 mg/kg administered intraperitoneally at 3 h;No significance; type: functional, organism-based; design: dose 5 mg/kg; conditions: Heart; how it was run: as §1
[18] = test system: Rattus norvegicus; test: Antihypertensive activity in spontaneously hypertensive rats (SHR) measured by percentage fall in cardiac rhythm (CR) at 5 mg/kg administered intraperitoneally at 24 h; No significance; type: functional, organism-based; design: dose 5 mg/kg; conditions: Heart; how it was run: as §1
[19] = test system: Rattus norvegicus; test: Antihypertensive activity in spontaneously hypertensive rats (SHR) measured by percentage fall in cardiac rhythm (CR) at 5 mg/kg administered perorally at 24 h; No significance; type: functional, organism-based; design: dose 5 mg/kg; conditions: Heart; how it was run: as §1
[20] = test system: Rattus norvegicus; test: Antihypertensive activity in spontaneously hypertensive rats (SHR) measured by percentage fall in cardiac rhythm (CR) at 5 mg/kg administered perorally at 3 h;No significance; type: functional, organism-based; design: dose 5 mg/kg; conditions: Heart; how it was run: as §1
[21] = species: Homo sapiens; test: In vitro inhibition of platelet aggregation induced by AA (PRP incubated for 60 minutes at 37 degree C) at 10e-5 M;No significance; type: functional; how it was run: as §3
[22] = test system: Rattus norvegicus; test: Antihypertensive activity in spontaneously hypertensive rats (SHR) measured by percentage fall in cardiac rhythm (CR) at 25 mg/kg administered intraperitoneally at 1 h;No significance; type: functional, organism-based; design: dose 25 mg/kg; conditions: Heart; how it was run: as §2
[23] = test system: Rattus norvegicus; test: Antihypertensive activity in spontaneously hypertensive rats (SHR) measured by percentage fall in cardiac rhythm (CR) at 25 mg/kg administered perorally at 5 h; No significance; type: functional, organism-based; design: dose 25 mg/kg; conditions: Heart; how it was run: as §1
[24] = test system: Rattus norvegicus; test: Antihypertensive activity in spontaneously hypertensive rats (SHR) measured by percentage fall in cardiac rhythm (CR) at 25 mg/kg administered perorally at 24 h; No significance; type: functional, organism-based; design: dose 25 mg/kg; conditions: Heart; how it was run: as §1
[25] = test system: Rattus norvegicus; test: Antihypertensive activity in spontaneously hypertensive rats (SHR) measured by percentage fall in cardiac rhythm (CR) at 5 mg/kg administered perorally at 5 h; No significance; type: functional, organism-based; design: dose 5 mg/kg; conditions: Heart; how it was run: as §1
[26] = test system: Rattus norvegicus; test: Antihypertensive activity in spontaneously hypertensive rats (SHR) measured by percentage fall in arterial pressure (AP) at 1 mg/kg administered intraperitoneally at 24 h; No significance; type: functional, organism-based; design: dose 1 mg/kg; conditions: Artery; how it was run: as §2
[27] = test system: Rattus norvegicus; test: Antihypertensive activity in spontaneously hypertensive rats (SHR) measured by percentage fall in cardiac rhythm (CR) at 5 mg/kg administered intraperitoneally at 1 h;No significance; type: functional, organism-based; design: dose 5 mg/kg; conditions: Heart; how it was run: as §1
[28] = test system: Rattus norvegicus; test: Antihypertensive activity in spontaneously hypertensive rats (SHR) measured by percentage fall in arterial pressure (AP) at 5 mg/kg administered perorally at 24 h; No significance; type: functional, organism-based; design: dose 5 mg/kg; conditions: Artery; how it was run: as §4
[29] = species: Homo sapiens; test: In vitro inhibition of platelet aggregation induced by DD (PRP incubated for 5 minutes at 37 degree C) at 10e-5 M;No significance; type: functional; how it was run: as §3
[30] = test system: Rattus norvegicus; test: Antihypertensive activity in spontaneously hypertensive rats (SHR) measured by percentage fall in arterial pressure (AP) at 25 mg/kg administered perorally at 24 h; No significance; type: functional, organism-based; design: dose 25 mg/kg; conditions: Artery; how it was run: as §4
[31] = test system: Rattus norvegicus; test: Antihypertensive activity in spontaneously hypertensive rats (SHR) measured by percentage fall in arterial pressure (AP) at 25 mg/kg administered perorally at 5 h; No significance; type: functional, organism-based; design: dose 25 mg/kg; conditions: Artery; how it was run: as §4

CCOc1ccc2[nH]c3c(O)nncc3c2c1
Decrease in CR [1]: No significant values
Decrease in AP [2]: No significant values
Decrease in AP [3]: No significant values
Decrease in CR [4]: 6%
inhibition [5]: No significant values
Decrease in CR [6]: No significant values
Decrease in AP [7]: No significant values
inhibition [8]: No significant values
Decrease in CR [9]: No significant values
inhibition [10]: no significance
inhibition [11]: No significant values
inhibition at 10 µM [12]: 100%

CCOc1ccc2[nH]c3c(NN)nncc3c2c1
Decrease in AP [13]: No significant values
Decrease in AP [14]: No significant values
Decrease in blood pressure [15]: No significant values
Decrease in AP [16]: No significant values
Decrease in blood pressure [17]: No significant values
Decrease in CR [18]: No significant values
Decrease in CR [19]: No significant values
Decrease in blood pressure [20]: No significant values
inhibition [21]: No significant values
Decrease in CR [22]: No significant values
Decrease in CR [9]: No significant values
Decrease in CR [23]: No significant values
Decrease in AP [24]: No significant values
Decrease in AP [25]: No significant values
Decrease in AP [26]: No significant values
Decrease in CR [27]: No significant values
Decrease in AP [28]: No significant values
inhibition [29]: No significant values
Decrease in blood pressure [30]: No significant values
Decrease in AP [31]: No significant values
